Most compounds without a hit are left out; they make up all but 2.2% or so of the library.
Granule exo inh = blocks lytic granule exocytosis; TALL-104 LAMP-1 surface exposure, flow cytometry; cells stimulated with thapsigargin and PMA; inhibition, % at 10 µM; 0.66% of 360,000 active; AID 651702;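 active = inhibition above about 55%, limit read from the data; inconclusive = no clear call, values can overlap the other calls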
CSN inh = inhibitors of human CSN-mediated cullin deneddylation. Purified CSN, SCF-Nedd8-OG deneddylation, fluorescence polarization. inhibition, % at 12.5 µM. 0.38% of 360,000 active. Q92905. AID 651999;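 active = pattern-corrected inhibition above about 35%, with an unprinted fluorescence ratio check between 0.5 and 1.5, limit read from the data, passing the limit was not always enough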;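 note: 0% = enzyme with substrate and 100% = substrate without enzyme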
Target sequence (Q92905 whole entry, looked up, one chain of several): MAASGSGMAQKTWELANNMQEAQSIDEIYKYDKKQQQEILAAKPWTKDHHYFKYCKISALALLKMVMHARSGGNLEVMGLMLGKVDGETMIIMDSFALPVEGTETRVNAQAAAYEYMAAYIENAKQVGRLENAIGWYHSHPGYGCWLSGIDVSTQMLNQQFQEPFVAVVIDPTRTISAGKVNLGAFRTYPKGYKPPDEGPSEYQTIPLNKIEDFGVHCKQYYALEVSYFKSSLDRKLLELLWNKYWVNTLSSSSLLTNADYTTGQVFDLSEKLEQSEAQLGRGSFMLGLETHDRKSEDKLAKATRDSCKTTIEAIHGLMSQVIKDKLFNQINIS
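Schedule: reaction 90 min, room temperature / Assay system: HEK293T-derived human Csn5 enzyme / Input: Csn5 at 0.24 nM final / Measure: inhibition of Csn5 cleavage, % / Control set: substrate-only high control, full reaction low control / Technique: fluorescence polarization of the substrate / Buffer or medium: Tris/NaCl/DTT buffer, pH 7.5 / Reagent: SCFSkp2-Nedd8OG substrate at 10 nM final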
Myeloid diff MLP = promotes myeloid progenitor differentiation; ER-HoxA9 myeloid progenitors, lysozyme-GFP differentiation, flow cytometry; calls only at 10 µM; 1% of 360,000 active; AID 624256;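 active = normalized GFP-positive differentiation at or above the plate's own cutoff, the solvent-only control mean plus 3 SD; inconclusive = no clear call, values can overlap the other calls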;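 note: cells exposed to compound for four days before flow analysis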
HNF4A DNA FP = change in binding of human HNF4 alpha to DNA; P41235; 0.3% of 360,000 active; activity change, % at 10 µM; HNF4a-FITC DNA binding, fluorescence polarization, 1 h; AID 1224865; in the data active = activity change above about 30%, passing the limit was not always enough
Myeloid diff CP1 = compounds promoting myeloid differentiation | 2% of 2,300 active | shares compounds with Myeloid diff MLP | ER-HoxA9 myeloid progenitors, GFP/Mac1 double-positive flow | calls only;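 active = share of green or green-and-red cells above 9 and 9% in run 1 or 4 and 3% in run 2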
GFP autofluor = counter-screen for myeloid differentiation promoters: compound fluorescence; shares compounds with Myeloid diff MLP; 7.4% of 2,300 active; AID 651707; fluorescence response, % (test concentration not listed); ER-HoxA9 myeloid progenitors, no estrogen, GFP autofluorescence flow cytometry; vehicle wells 0%, positive control 100%;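 active = over 5% cells positive for green fluorescent reporter, or over 2% positive for both it and APC stain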;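 note: range taken on the double positive population between DMSO and positive control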
Starred values were filed as active, the others as inactive; i = inactive; u = inconclusive; x = no result given; + = active, no number.

SMILES | Granule exo inh | CSN inh | Myeloid diff MLP | HNF4A DNA FP | Myeloid diff CP1 | GFP autofluor
COc1ccccc1Nc1ncnc2ccccc12 | -4.5 | -2.9 | i | -3.7 | i | 0.4
COC(=O)c1ccc(Nc2cc(C)nc3ccc(C)cc23)cc1 | 19.5 | 1.8 | + | 0.4 | i | 2.8
CCN1CCN(c2ccc(S(=O)(=O)N3CCCCC3)cc2NC(=O)c2ccc([N+](=O)[O-])s2)CC1 | 6.6 | -0.3 | + | 1.2 | i | 0.0
CN1C(=O)C(C)(C)c2cc(S(=O)(=O)N3CCN(c4ccc(F)cc4)CC3)ccc21 | -1.1 | -0.8 | i | -2.6 | x | x
COc1ccc(NC(=S)NC(=O)C2CCC2)cc1 | -1.8 | 2.7 | i | 1.7 | x | x
O=C(Cn1nc(C(=O)O)c2ccccc2c1=O)Nc1cc(S(=O)(=O)N2CCOCC2)ccc1Cl | -0.4 | -0.2 | i | 0.7 | x | x
CC(=Nc1ccccc1C)C1=C(O)CSC1=O | -0.2 | 0.9 | + | 4.1 | i | 0.4
CC(=O)Nc1ccc(S(=O)(=O)N2CCN(CC(O)COc3ccc4ccccc4c3)CC2)cc1 (centres undefined) | 1.7 | -6.6 | i | -1.0 | i | 0.0
CCN(CC(=O)NCc1cccs1)C(=O)c1ccc(NS(=O)(=O)c2ccc(C(C)=O)cc2)cc1 | -3.7 | -6.6 | i | -4.7 | x | x
CN1CCN(S(=O)(=O)c2cc([N+](=O)[O-])ccc2N/N=C/c2ccc(Cl)cc2)CC1 | -5.2 | -0.8 | i | 2.3 | x | x
COC(=O)c1cc(NS(=O)(=O)c2ccc3c(c2)CCC(=O)N3)cc(C(=O)OC)c1 | -0.7 | 4.6 | + | 2.3 | i | 0.0
O=C(Nc1ccncc1)c1cccc(S(=O)(=O)N2CCN(c3ccc(F)cc3)CC2)c1 | -2.5 | -5.4 | i | -4.4 | i | 0.8
O=C(CNC(=O)c1ccc(Oc2ccccc2)cc1)OC1CCCCC1=O (centres undefined) | -0.6 | -2.1 | + | -1.4 | i | 0.3
CS(=O)(=O)Nc1cccc(NC(=O)C2Cc3c(-c4ccccc4)ccnc3O2)c1 (centres undefined) | -0.6 | -5.9 | + | 1.9 | i | 0.0
COc1ccc(-n2c(SCC(=O)Nc3cc(C)on3)nc3ccccc3c2=O)cc1Cl | 1.8 | -1.1 | i | -5.3 | i | 0.0
Oc1oc(-c2ccco2)nc1C=Nc1ccccc1 | 0.6 | 6.5 | i | 2.2 | i | 1.3
COc1ccc(C2CC(c3cccc(Cl)c3)=NN2c2ccc(S(N)(=O)=O)cc2)cc1 (centres undefined) | 3.4 | -2.8 | i | -1.9 | x | x
CNS(=O)(=O)c1cccc(C(=O)OCC(=O)NC2CCCC(C)C2C)c1 (centres undefined) | -0.9 | 3.2 | i | 0.5 | x | x
COCCC(=O)N1CCC(Oc2ccc(C(=O)N3CCCCC3COC)cc2)CC1 (centres undefined) | -8.1 | -2.2 | i | -3.9 | x | x
COc1ccc(S(=O)(=O)N2CCC(C(=O)N(C)Cc3ccc(C)o3)CC2)cc1OC | 2.7 | -1.6 | i | 3.1 | x | x
CC(C)(C)c1ccc(NC(=O)c2ccc(=O)[nH]n2)cc1 | 13.2 | 5.2 | i | 0.9 | x | x
CC(=O)NC1CC2CCCC(C1)N2S(=O)(=O)c1cccc(F)c1 (centres undefined) | -0.4 | 1.1 | + | -2.0 | i | 0.0
CCCCN(C(=O)CSc1ncn[nH]1)c1c(N)n(Cc2ccccc2)c(=O)[nH]c1=O | 1.2 | -3.5 | i | 3.5 | x | x
COc1cc(NCCCNC(C)C)c2nccc(C)c2c1 | 1.4 | 3.7 | + | 2.0 | i | 0.3
CN1CCN(c2ccc(-c3cc(NC=O)c4ncc(-c5ccccc5)n4c3)cc2)CC1 | -1.0 | 10.1 | i | 9.8 | i | 2.9
SMILES | Granule exo inh | CSN inh | Myeloid diff MLP | HNF4A DNA FP | Myeloid diff CP1 | GFP autofluor
Cc1ccc(S(=O)(=O)CCC(=O)Nc2nc(-c3ccccn3)cs2)cc1 | -0.7 | -3.5 | + | 0.9 | i | 1.1
CCC(=Nc1ccccc1O)C1=C(O)CC(c2ccccc2)CC1=O (centres undefined) | 2.1 | 2.5 | i | -0.2 | i | 6.6*
O=Cc1c(-c2ccccc2)cc2oc3ccccc3cc1-2 | 6.5 | 2.0 | i | -2.5 | i | 65.6*
O=C(NC1CCCC1)C(c1cccnc1)N(C(=O)c1ccco1)c1ccc(F)cc1 (centres undefined) | -5.7 | 1.1 | u | 0.3 | x | x
CN(C(=O)c1ccc(NC(=O)Cc2ccc(NC(=O)C3CCCN(C(=O)C4CCC4)C3)cc2)cc1)C1CC1 (centres undefined) | -1.6 | -2.7 | i | -1.7 | x | x
CCCCCC(=O)N(Cc1ccccc1)c1c(N)n(CCOC)c(=O)[nH]c1=O | 4.9 | -4.4 | i | -2.0 | x | x
O=C(Cn1cc(F)c(=O)[nH]c1=O)c1ccco1 | -5.1 | 5.7 | i | 1.2 | x | x
CCOc1cc(C(=O)Nc2cc3c(cc2N2CCOCC2)n(C)c(=O)n3C)cc(OCC)c1OCC | -1.0 | -1.3 | i | 1.9 | x | x
CC(=NOC(=O)c1ccc(I)cc1)c1nccs1 | 0.3 | -1.0 | i | 0.5 | x | x
COc1ccc(CN(C(=O)CN2C(=O)COc3ccccc32)C2CCCC2)c(OC)c1 | 2.4 | 4.2 | i | 2.8 | i | 0.2
CC(=O)c1ccc[n+](CC(=O)NC(C)c2ccccc2)c1 (centres undefined) | 7.7 | 1.9 | i | 2.4 | x | x
Cc1ccc(S(=O)(=O)NC(=O)COc2ccccc2C)c(C)c1 | -3.8 | -0.3 | i | 1.9 | x | x
COc1cc(OC)cc(C(=O)NNC(=O)c2ccccn2)c1 | -2.9 | 6.5 | + | 0.1 | i | 0.0
CC(=O)N1CCN(S(=O)(=O)c2cccc(C(=O)OCc3cccc(F)c3)c2)CC1 | -4.8 | -1.2 | i | -0.2 | x | x
CC1=CC(C)(C)N(C(=O)CNC2CCCCC2)c2cc(C)ccc21 | -1.7 | 0.4 | + | 3.7 | i | 0.5
Cc1ccccc1OC(=O)c1cccc(S(=O)(=O)N2CCN(C)CC2)c1 | -1.7 | 0.8 | i | -4.3 | x | x
Cc1ccc(Oc2ccc(-c3nc(N)nc(N)n3)cc2)cc1 | -0.2 | -6.1 | + | 0.2 | i | 0.0
O=C(c1ccccc1N(Cc1ccccc1)S(=O)(=O)c1ccccc1)N1CCOCC1 | 28.1 | 1.3 | i | 0.6 | x | x
CO/N=C(\CS(=O)(=O)Cc1ccc(OC)cc1)c1ccc(Cl)cc1 | 0.1 | -4.3 | i | -0.1 | i | 2.9
CCOCCn1ccc2c(OCC(=O)Nc3ccc(OC)c(OC)c3)cccc2c1=O | -5.6 | 1.2 | i | 1.0 | x | x
Cc1cn(C2CC(O)C(O)C(CO)O2)c(=O)[nH]c1=O (centres undefined) | 11.0 | -0.7 | i | 2.3 | x | x

Source: PubChem (several laboratories)
